How the values were obtained:
[1] = target: Sodium-dependent serotonin transporter (Rattus norvegicus) (UniProt P31652); assay: Inhibition of 5HT transporter in rat cerebral cortex assessed as [3H]-paroxetine uptake at 1 uM after 10 mins by liquid scintillation counting analysis; format: tissue-based
[2] = Cmax in Sprague-Dawley rat at 80 mg/kg, po administered through gavage by LC-MS/MS analysis; format: ADME, organism-based; design: dose 80 mg/kg, route oral; conditions: in vivo
Procedure, shortened: (§1)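 SD rats, n = 3/group. Dosing was either 5 mg/kg iv via tail vein in saline or 80 mg/kg by oral gavage as a suspension in 0.5% methylcellulose. Serial tail-vein blood was drawn into heparinized tubes at 0.5, 1, 2, 3, 4, 5, 6, 8 and 24 h. Plasma was separated, proteins precipitated with acetonitrile, and samples analysed by LC/MS.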

[3] = AUC (0 to infinity) in Sprague-Dawley rat at 80 mg/kg, po administered through gavage by LC-MS/MS analysis; format: ADME, organism-based; design: dose 80 mg/kg, route oral, time infinity; conditions: in vivo
Procedure, shortened: (§2)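 Oral gavage to rats (n = 3/group), 80 mg/kg as suspension in 0.5% methylcellulose. Blood drawn serially from lateral tail vein into heparinized tubes at 30 min and 1, 2, 3, 4, 5, 6, 8 and 24 h. Plasma obtained by centrifugation, acetonitrile protein precipitation, LC/MS quantification.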

Mus musculus [4] = assay: Antinociceptive activity in Kun Ming mouse assessed as paw licking time in delayed pain response phase at 80 mg/kg, ig administered 15 mins prior to formalin challenge measured after 15 to 45 mins post formalin dosing; format: functional
Procedure, shortened: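 Mice received 20 μL of 2.5% formalin (0.92% formaldehyde) in the dorsal right hind paw. Time spent licking or biting the paw was scored at 0–5 min (phase I) and 15–45 min (phase II), with a mirror behind the glass cylinder. Vehicle was 30% PEG 400 at 10 mL/kg, given 15 min before formalin. n = 10–12 per group. % antinociception = (LT_V − LT_D)/LT_V × 100.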

[5] = AUC (0 to last) in Sprague-Dawley rat at 80 mg/kg, po administered through gavage by LC-MS/MS analysis; format: ADME, organism-based; design: dose 80 mg/kg, time 0 - last, route oral; conditions: in vivo; procedure, shortened: as §2
[6] = Acute toxicity in po dosed Kun Ming mouse assessed as mortality after 24 hrs; format: organism-based; conditions: in vivo
Procedure, shortened: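 Mice, 10 per group, given a single oral dose (10 mL/kg) of 0.5% methylcellulose vehicle or test compound at 200, 500, 1000, 1500 or 2000 mg/kg. Survivors were counted 24 h after dosing and percent mortality per group was calculated. LD50 was derived by statistical analysis.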

Mus musculus [7] = assay: Toxicity in Kun Ming mouse assessed as impair in motor coordination at 40 to 160 mg/kg, ig measured after 30 to 120 mins by rotarod test; format: organism-based; conditions: in vivo, po
Procedure, shortened: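 Mice were pre-trained; any that could not stay 300 s on the rod at 10 rpm were excluded. Latency to fall from the rod rotating at 10 rpm was recorded 30, 60, 90 and 120 min after intragastric dosing. 8–10 mice per group.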

Rattus norvegicus [8] = assay: Antiallodynic activity in po dosed Sprague-Dawley rat chronic constriction injury-induced neuropathic pain model assessed as inhibition of mechanical allodynia administered as bid on day 15th and 18th post surgery by Von frey test; format: functional
Procedure, shortened: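 Sciatic nerve CCI in SD rats (Bennett–Xie) under 5% chloral hydrate: four loose 4-0 silk ligatures on the right sciatic nerve, about 1 cm proximal to the trifurcation. Oral dosing in 0.5% methylcellulose (10 mL/kg), twice daily on days 15–18. Testing followed the first dose on day 15 and the last dose on day 18. Mechanical withdrawal threshold by von Frey up–down method, four samplings averaged. 10 rats/group.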

[9] = target: Cannabinoid receptor 1 (Homo sapiens) (UniProt P21554); assay: Displacement of [3H]-CP-55940 from human CB1 receptor expressed in CHO cells at 1 uM after 90 mins by liquid scintillation counting analysis; format: cell-based
[10] = Half life in Sprague-Dawley rat at 5 mg/kg, iv by LC-MS/MS analysis; format: ADME, organism-based; conditions: in vivo; procedure, shortened: as §1
[11] = target: Histamine H3 receptor (Rattus norvegicus) (UniProt Q9QYN8); assay: Displacement of [3H]-N-alpha-methylhistamine from H3 receptor in rat cerebral cortex at 1 uM after 30 mins by liquid scintillation counting analysis; format: tissue-based
Rattus norvegicus [12] = assay: Effect on thermal hypersensitivity in sham-operated Sprague-Dawley rat at 20 to 80 mg/kg, po administered as bid on days 15th to 18th; format: ADME, organism-based; conditions: in vivo
Procedure, shortened: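 CCI or sham SD rats, 10 per group, dosed orally in 0.5% methylcellulose (10 mL/kg) twice daily on days 15–18. Tested after the first dose on day 15 and the last dose on day 18. Plantar test: after 30 min acclimation on a glass floor, radiant heat was applied under the hind paw and withdrawal latency recorded. 30 s cutoff; mean of four samplings.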

Sequence of Sodium-dependent serotonin transporter (Rattus norvegicus) (P31652 whole entry): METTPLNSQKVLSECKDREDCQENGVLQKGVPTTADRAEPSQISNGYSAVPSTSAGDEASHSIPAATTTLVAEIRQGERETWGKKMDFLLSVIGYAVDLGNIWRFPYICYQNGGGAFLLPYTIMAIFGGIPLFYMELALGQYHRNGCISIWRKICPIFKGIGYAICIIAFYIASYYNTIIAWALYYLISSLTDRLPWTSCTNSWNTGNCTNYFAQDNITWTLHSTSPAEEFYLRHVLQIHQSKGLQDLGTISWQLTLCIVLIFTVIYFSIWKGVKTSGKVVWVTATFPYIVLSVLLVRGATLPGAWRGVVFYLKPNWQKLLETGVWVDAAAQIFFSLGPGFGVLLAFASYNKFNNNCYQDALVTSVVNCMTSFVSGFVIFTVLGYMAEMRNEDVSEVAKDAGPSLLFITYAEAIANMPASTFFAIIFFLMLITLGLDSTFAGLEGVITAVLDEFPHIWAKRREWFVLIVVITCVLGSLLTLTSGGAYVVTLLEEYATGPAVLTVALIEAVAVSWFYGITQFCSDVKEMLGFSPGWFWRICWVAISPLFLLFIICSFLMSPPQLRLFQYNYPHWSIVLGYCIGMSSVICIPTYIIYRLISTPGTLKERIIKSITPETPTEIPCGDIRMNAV
Sequence of Cannabinoid receptor 1 (Homo sapiens) (P21554 whole entry): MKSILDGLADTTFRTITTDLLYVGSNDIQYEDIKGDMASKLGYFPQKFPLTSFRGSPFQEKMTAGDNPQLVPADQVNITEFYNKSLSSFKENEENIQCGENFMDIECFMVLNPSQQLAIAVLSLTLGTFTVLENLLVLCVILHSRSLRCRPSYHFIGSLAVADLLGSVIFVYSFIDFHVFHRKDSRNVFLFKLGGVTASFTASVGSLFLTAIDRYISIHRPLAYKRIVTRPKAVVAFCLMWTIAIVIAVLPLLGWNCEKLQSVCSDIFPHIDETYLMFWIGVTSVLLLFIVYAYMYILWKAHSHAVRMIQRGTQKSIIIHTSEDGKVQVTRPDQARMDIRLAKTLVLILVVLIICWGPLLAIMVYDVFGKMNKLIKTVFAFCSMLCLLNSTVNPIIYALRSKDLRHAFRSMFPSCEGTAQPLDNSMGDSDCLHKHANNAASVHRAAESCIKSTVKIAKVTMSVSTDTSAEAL
Sequence of Histamine H3 receptor (Rattus norvegicus) (Q9QYN8 whole entry): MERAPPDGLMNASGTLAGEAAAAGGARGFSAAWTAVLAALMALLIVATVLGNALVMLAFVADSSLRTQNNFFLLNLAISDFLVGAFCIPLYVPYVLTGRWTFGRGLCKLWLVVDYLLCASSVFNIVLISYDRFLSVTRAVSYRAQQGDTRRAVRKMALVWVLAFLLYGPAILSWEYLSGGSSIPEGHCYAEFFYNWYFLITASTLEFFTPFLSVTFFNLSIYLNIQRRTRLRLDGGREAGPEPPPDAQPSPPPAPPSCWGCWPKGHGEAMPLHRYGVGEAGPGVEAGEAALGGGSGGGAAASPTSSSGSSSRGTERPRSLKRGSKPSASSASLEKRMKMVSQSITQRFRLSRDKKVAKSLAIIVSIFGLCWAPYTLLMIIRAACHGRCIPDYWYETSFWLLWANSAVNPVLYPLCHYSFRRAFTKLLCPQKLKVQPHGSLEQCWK

Structure (SMILES): O=c1ccc(OCCCN2CCCCC2)nn1-c1ccc(Cl)c(Cl)c1
- inhibition [1]: < 50%
- Cmax [2]: 2920 ng/mL
- AUC(0-inf) [3]: 13400 ng·h/mL
- Time (Mus musculus [4]): 45.88 s
- AUC(0-t) [5]: 11700 ng·h/mL
- LD50 at 24 h [6]: > 2000 mg/kg
- Activity (Mus musculus [7]): Non-toxic
- ED50 (Rattus norvegicus [8]): 40.3 mg/kg
- inhibition [9]: < 50%
- half-life [10]: 83.4 min
- inhibition [11]: < 50%
- Activity (Rattus norvegicus [12]): Non-toxic

From ChEMBL document CHEMBL3804799, “Synthesis and Biological Evaluation of Novel σ1 Receptor Ligands for Treating Neuropathic Pain: 6-Hydroxypyridazinones” (J Med Chem, 2016)
